Results on 4 compounds are retold here after ChEMBL document CHEMBL1127433, “N6-substituted adenosine receptor agonists. Synthesis and pharmacological activity as potent antinociceptive agents” (J Med Chem, 1994).

Each structure is given as a SMILES string. The source made the active and inactive calls. No cut-off for these calls is given here.

Test [1] addresses T1, Adenosine receptor A1 (Rattus norvegicus, UniProt P25099).
T1 sequence (P25099 whole entry): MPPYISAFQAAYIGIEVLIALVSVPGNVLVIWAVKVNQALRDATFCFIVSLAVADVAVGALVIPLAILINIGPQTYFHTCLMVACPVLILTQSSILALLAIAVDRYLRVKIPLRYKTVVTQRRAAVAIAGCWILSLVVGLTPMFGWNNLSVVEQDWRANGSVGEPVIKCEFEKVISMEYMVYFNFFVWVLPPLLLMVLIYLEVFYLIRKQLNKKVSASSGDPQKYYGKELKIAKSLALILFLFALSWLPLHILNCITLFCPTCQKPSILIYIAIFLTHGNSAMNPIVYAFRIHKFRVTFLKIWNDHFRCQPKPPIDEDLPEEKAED
The test is described as follows: Binding affinity for adenosine A1 receptor in rat brain membrane. The format is cell membranes. In a few lines: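 Whole rat brain membranes, homogenized in 50 mM Tris-HCl pH 7.4 and spun at 1090g then 48000g, pretreated with adenosine deaminase 1 U/mL for 30 min. Incubated with 2.5 nM [3H]PIA and competitor at 20 °C for 30 min. Nonspecific binding defined with 10 μM PIA. Separated by GF/B filtration and scintillation counted, in triplicate. IC50 from log-logit regression, Ki via Cheng-Prusoff, one experiment.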

The target of test [2] is T2, Adenosine receptor A1 (Rattus norvegicus) (UniProt P25099).
T2 sequence (whole entry): T1 sequence (P25099 whole entry)
As to the kind of experiment: Percent displacement from adenosine A1 receptor at 10e-5 M in rat brain membrane in vitro. The format is cell membranes.

The target in test [3] is T2, Adenosine receptor A1 (Rattus norvegicus). As to the kind of experiment: Percent displacement from adenosine A1 receptor at 10e-7 M in rat brain membrane in vitro. The format is cell membranes.
The target of another test is Adenosine A2 receptor (Rattus norvegicus, UniProt P29276+P30543). The test is described as follows: Binding affinity for adenosine A2 receptor in vitro using rat striatal membrane. The test is classed as cell membranes. In a few lines:
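Rat striatal membranes in 50 mM Tris-HCl, 10 mM MgCl2, pH 7.7, adenosine deaminase treated (1 U/mL, 30 min). Incubated with [3H]NECA (4 nM, 50 μL) plus 0.11 μM cyclopentyladenosine and competitor for 60 min at 25 °C. Nonspecific binding defined with 5 μM NECA. GF/B filtration, scintillation counting, triplicate. IC50 from log-logit regression, Ki via Cheng-Prusoff, one experiment.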

The target in test [4] is T3, Adenosine A2 receptor (Rattus norvegicus) (UniProt P29276+P30543). As to the kind of experiment: Percent displacement from adenosine A2 receptor at 10e-5 M in rat striatal membrane in vitro. The format is cell membranes.
In test [5] the target is T3, Adenosine A2 receptor (Rattus norvegicus). As to the kind of experiment: Percent displacement from adenosine A2 receptor at 10e-7 M in rat striatal membrane in vitro. Conditions: Striatum. The test is classed as cell membranes.
Test [6] concerns Mus musculus. The test is described as follows: Effective dose for phenylbenzoquinone-induced writhing in mice after peroral administration expressed as analgesic activity. The format is functional. Conditions: po. In a few lines: (§1)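 Mice dosed orally (0.5 mL/20 g); 1 h later given 0.02% phenylbenzoquinone in hydroalcoholic solution ip (0.20-0.24 mL). Writhings and stretches counted from minute 5 to minute 10. Six animals per group. Inhibition taken against the control mean; ED50 (50% decrease) by linear regression.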
Background: Writhing tests count abdominal constrictions after an irritant is injected.

Test [7] addresses T1, Adenosine receptor A1. The test is described as follows: Binding affinity for adenosine A1 receptor in vitro using rat brain membranes. The test is classed as cell membranes. In outline:
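Whole rat brain membranes, homogenized in 50 mM Tris-HCl pH 7.4 and spun at 1090g then 48000g, pretreated with adenosine deaminase 1 U/mL for 30 min. Nonspecific binding defined with 10 μM PIA. Separated by GF/B filtration and scintillation counted, in triplicate. IC50 from log-logit regression, Ki via Cheng-Prusoff, one experiment.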

Test [8] has as its system Mus musculus. As to the kind of experiment: Effective dose of compound for phenylbenzoquinone-Induced writhing in mice after peroral administration expressed as analgesic activity; Inactive. The format is functional, organism-based. In outline:
as §1

Test [9] has as its system Mus musculus. The test is described as follows: Effective dose of compound for phenylbenzoquinone-Induced writhing in mice after peroral administration expressed as analgesic activity; Not calculated. The format is functional. Conditions: po. In a few lines: as §1

What is called Ki is a dissociation constant, usually derived from enzyme kinetics or from competition with a known ligand. A higher Ki goes with a looser hold on the target. The ED50 is the dose that gives a 50% effect, or the effect in half of the subjects.

Turning to `O=C(NC1CC1)[C@H]1O[C@@H](n2cnc3c(NCCc4cn(Cc5cccc6ccccc56)c5ccccc45)ncnc32)[C@H](O)[C@@H]1O`, the Ki at Adenosine receptor A1 [1] worked out at 370 nM; on Adenosine A2 receptor it was 1400 nM. For the same compound, the Displacement in [2] was found to be 93%; in test [3], 20%; in [4] it was 76%; in test [5], 8%. In the test with Mus musculus [6], the 50% effect level (ED50) was put at a dose of 2.4 mg/kg.

Regarding `O=C(NC1CC1)[C@H]1O[C@@H](n2cnc3c(NCCc4c[nH]c5ccccc45)ncnc32)[C@H](O)[C@@H]1O`, the Ki at Adenosine receptor A1 [1] stood at 7.9 nM; on Adenosine A2 receptor, 560 nM. Also, the Displacement in [2] is 100%; in test [3], 91%; in test [4], 68%; in test [5], 29%. Moreover, it took a dose of 34.9 mg/kg to reach the 50% effect level in the test on Mus musculus [6] (ED50).

As to `COCCNC(=O)[C@H]1O[C@@H](n2cnc3c(NCCc4cn(Cc5ccc(Cl)cc5)c5ccccc45)ncnc32)[C@H](O)[C@@H]1O`, the values for the Ki at Adenosine receptor A1 [7] and at Adenosine A2 receptor were 890 nM and more than 10000 nM, respectively. Moreover, the Displacement turned out to be 90% in test [2], 13% in [3], 36% in test [4] and 0% in test [5]. The ED50 entry in the test with Mus musculus [8] is “inactive”.

Turning to `O=C(NC1CC1)[C@H]1O[C@@H](n2cnc3c(NCCc4cn(Cc5cccc([N+](=O)[O-])c5)c5ccccc45)ncnc32)[C@H](O)[C@@H]1O`, the Ki on Adenosine receptor A1 [7] turned out to be 29 nM; on Adenosine A2 receptor, 182 nM. Besides, the Displacement was found to be 100% in test [2], 63% in [3], 99% in [4] and 46% in [5]. Besides, the ED50 with Mus musculus [9] was less than 10 mg/kg.
